{"data": "Experimental data collected from several papers", "effect on": "cell growth or viability", "note": "Compare with care: the assays were run in different laboratories."}
{"Structure (SMILES)": "Cc1ccc2c(c1C)NC(=O)[C@]21NN=C(c2ccccc2)S1", "cell line": "Huh-7", "technique": "MTT", "time": "24 h", "CC50": "28.6 µM"}
{"Structure (SMILES)": "CCO[C@@H](Cc1ccc(OCCn2c(C)ccc2-c2ccc(SC)cc2)cc1)C(=O)O", "cell line": "LX-2", "technique": "ATP luminescence", "time": "48 h", "setting": "serum-free", "CC50": "> 50 µM"}
{"Structure (SMILES)": "CCOP(=O)(OCC)[C@@H]1C[C@@H](n2cc(-c3cccc(F)c3)nn2)ON1C (racemic)", "cell line": "human T-lymphocyte", "time": "72 h", "CC50": "> 250 µM"}
{"Structure (SMILES)": "COc1ccc(NC(=O)N2CCCCN3[C@H](CN(C)S(C)(=O)=O)[C@H](c4ccc(C#Cc5ccccc5)cc4)[C@@H]3C2)cc1", "cell line": "HEK-293T", "CC50": "> 40 µM"}
{"Structure (SMILES)": "NCCN(C(=O)c1ccc(Cl)cc1Cl)c1ccc(OCc2ccc(Cl)cc2)cc1", "cell line": "Huh-7", "technique": "MTT", "time": "24 h", "CC50": "11.9 µM"}
{"Structure (SMILES)": "CCOP(=O)(OCC)[C@@H]1C[C@H](n2cc(-c3ccccc3)nn2)ON1C", "cell line": "human T-lymphocyte", "time": "72 h", "CC50": "> 250 µM"}
{"Structure (SMILES)": "CN1CCC(NCc2cccc(-c3ccc(S(=O)(=O)NCc4ccccc4)cc3)c2)CC1", "cell line": "Huh-7", "technique": "MTT", "time": "24 h", "CC50": "6.84 µM"}
{"Structure (SMILES)": "CCOP(=O)(OCC)[C@@H]1C[C@H](n2cc(C(=O)OC)nn2)ON1C (relative stereo)", "cell line": "human T-lymphocyte", "time": "72 h", "CC50": "> 250 µM"}
{"Structure (SMILES)": "O=C(CNc1nc(NS(=O)(=O)c2ccccc2)ncc1-c1nc2ccccc2s1)c1ccc(Br)cc1", "cell line": "BGM", "CC50": "220 µg/mL"}
{"Structure (SMILES)": "CCOP(=O)(OCC)[C@@H]1C[C@@H](n2cc(Cn3ccc(=O)[nH]c3=O)nn2)ON1C (racemic)", "cell line": "human T-lymphocyte", "time": "72 h", "CC50": "> 250 µM"}
{"Structure (SMILES)": "CO[C@H]1/C=C/O[C@@]2(C)Oc3c(C)c(O)c4c(O)c(c(/C=N/N5CCN(C)CC5)c(O)c4c3C2=O)NC(=O)/C(C)=C\\C=C[C@H](C)[C@H](O)[C@@H](C)[C@@H](O)[C@@H](C)[C@H](OC(C)=O)[C@@H]1C", "cell line": "Huh-7", "technique": "MTT", "time": "24 h", "CC50": "304 µM"}
{"Structure (SMILES)": "O=C1OC[C@H]2OC(O)[C@H](O)[C@@H](O)[C@@H]2OC(=O)c2cc(O)c(O)c(O)c2-c2c(O)c(O)c3oc(=O)c4c(c(O)c(O)c5oc(=O)c2c3c54)-c2c1cc(O)c(O)c2O (mixture of isomers)", "cell line": "Huh-7", "technique": "MTT", "CC50": "> 5000 µM"}
{"Structure (SMILES)": "CCOP(=O)(OCC)[C@@H]1C[C@H](n2cc(-c3nccn3C)nn2)ON1C", "cell line": "human T-lymphocyte", "time": "72 h", "CC50": "> 250 µM"}
{"Structure (SMILES)": "Cc1cc(NCCc2ccccc2)nc(NC(=N)Nc2ccc(Cl)cc2)n1", "cell line": "Huh-7", "technique": "MTT", "time": "24 h", "CC50": "15.2 µM"}
{"Structure (SMILES)": "CCOP(=O)(OCC)[C@@H]1C[C@H](n2cc(Cn3ccc(NC(C)=O)nc3=O)nn2)ON1C (racemic)", "cell line": "human T-lymphocyte", "time": "72 h", "CC50": "> 250 µM"}
{"Structure (SMILES)": "CCO[C@H](COc1ccc(C(F)(F)F)cc1)CSc1ccc(OCC(=O)O)c(C)c1", "cell line": "LX-2", "technique": "ATP luminescence", "time": "48 h", "setting": "serum-free", "CC50": "> 50 µM"}
{"Structure (SMILES)": "CCOP(=O)(OCC)[C@@H]1C[C@H](n2cc(-c3ccccn3)nn2)ON1C", "cell line": "human T-lymphocyte", "time": "72 h", "CC50": "> 250 µM"}
{"Structure (SMILES)": "Cc1ccc(S(=O)(=O)Nc2nc(N)c(-c3nc4ccccc4s3)c(-c3ccc(F)cc3)n2)cc1", "cell line": "BGM", "CC50": "190 µg/mL"}
{"Structure (SMILES)": "CCOP(=O)(OCC)[C@@H]1C[C@H](n2cc(Cn3cnc4c(N)ncnc43)nn2)ON1C (relative stereo)", "cell line": "human T-lymphocyte", "time": "72 h", "CC50": "> 250 µM"}
{"Structure (SMILES)": "N=C(N)c1ccc(OCCCCCOc2ccc(C(=N)N)cc2)cc1", "cell line": "Huh-7", "technique": "MTT", "time": "24 h", "CC50": "9.24 µM"}
{"Structure (SMILES)": "C=C1CN(S(=O)(=O)c2ccc(C)cc2)CCCN(CCc2ccccc2)CCCN(S(=O)(=O)c2ccc(C)cc2)C1", "cell line": "HEK-293T", "technique": "resazurin", "time": "72 h", "CC50": "> 50 µM"}
{"Structure (SMILES)": "O=C(O)CCCc1cc2cc(Cl)ccc2n1S(=O)(=O)c1ccc2ncsc2c1", "cell line": "LX-2", "technique": "ATP luminescence", "time": "48 h", "setting": "serum-free", "CC50": "> 40 µM"}
{"Structure (SMILES)": "O=C(O)c1ccc(-n2nc(-c3ccccc3O)nc2-c2ccccc2O)cc1", "cell line": "Huh-7", "technique": "MTT", "time": "24 h", "CC50": "> 200 µM"}
{"Structure (SMILES)": "Nc1nc(NS(=O)(=O)c2ccccc2)nc(-c2ccc(F)cc2)c1-c1nc2ccccc2s1", "cell line": "BGM", "CC50": "180 µg/mL"}
{"Structure (SMILES)": "Cc1ccc2oc(-c3cc(NC(=O)Cc4ccccc4)ccc3Cl)nc2c1", "cell line": "Huh-7", "technique": "MTT", "time": "24 h", "CC50": "> 400 µM"}
{"Structure (SMILES)": "Nc1nc(NS(=O)(=O)c2ccccc2)nc(-c2ccc(Cl)cc2)c1-c1nc2ccccc2s1", "cell line": "BGM", "CC50": "230 µg/mL"}
{"Structure (SMILES)": "O=c1oc2c(O)c(O)cc3c(=O)oc4c(O)c(O)cc1c4c23", "cell line": "Huh-7", "technique": "MTT", "CC50": "> 5000 µM"}
